Values after ≈ are worked out from the molar mass of the structure shown. Active and inactive are the calls of the source. No cut-off for these calls is given here.
Legend:
Escherichia coli [1] = test: Antimicrobial activity against Escherichia coli K-12 after 18 to 24 hrs by spectrophotometry based broth micro dilution assay; assay type: functional; conditions: read-out: MIC100
Outline: (§1)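 CLSI broth microdilution. Mid-log cells grown in MHB at 37 °C, shaken 120 rpm, washed three times in PBS pH 7.4, diluted in fresh MHB to a final 1–2 × 10⁵ cfu/mL. Two-fold serial dilutions from 250 down to 3.9 µM. Incubated 18–24 h at 37 °C, 120 rpm. A600 read; MIC taken as the lowest concentration giving 100% growth inhibition. Triplicate, three independent experiments.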

Staphylococcus aureus [2] = test: Antimicrobial activity against Staphylococcus aureus SA38 after 18 to 24 hrs by spectrophotometry based broth micro dilution assay; assay type: functional; conditions: read-out: MIC100; outline: as §1
Pseudomonas aeruginosa = test: Antimicrobial activity against Pseudomonas aeruginosa PAO1 after 18 to 24 hrs by spectrophotometry based broth micro dilution assay; assay type: functional; conditions: read-out: MIC100; outline: as §1
Lipid bilayer [3] = test: Binding affinity to zwitterionic tethered bilayer lipid membranes assessed as increase in membrane capacitance changes at 10 uM by electrochemical impedance spectroscopic analysis
Outline: (§2)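 Tethered bilayer membranes formed from a mobile phase of 70% diphytanyl-glycero-phosphatidylcholine and 30% diphytanyl-diglyceride ether (3 mM in ethanol), associated for 2 min, then washed with PBS to give zwitterionic membranes. A variant mobile phase gave negatively charged membranes. Conduction and capacitance measured by AC impedance spectroscopy with Lev-Mar fitting. Triplicate.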

Lipid bilayer [4] = test: Binding affinity to negatively charged tethered bilayer lipid membranes assessed as increase in membrane capacitance changes at 10 uM by electrochemical impedance spectroscopic analysis; outline: as §2
Staphylococcus aureus [5] = test: Antibiofilm activity against drug-resistant pre-formed Staphylococcus aureus biofilms assessed as inhibition of biomass formation at 4 times MIC; assay type: functional
Staphylococcus aureus [6] = test: Antibiofilm activity against Staphylococcus aureus SA38 assessed as inhibition of biofilm formation at 250 uM after 24 hrs by crystal violet staining based assay relative to control; assay type: functional; conditions: SA38, 24 h
Outline: (§3)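 Overnight culture diluted 1:20 in LB and grown overnight at 37 °C, 150 rpm, in 96-well plates. Compounds added at 250 µM from DMSO stock; controls received equal DMSO. Incubated overnight at 37 °C, 150 rpm. Biofilm on polystyrene quantified by crystal violet staining. Triplicate, three independent experiments.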

Escherichia coli [7] = test: Antibiofilm activity against Escherichia coli K-12 assessed as inhibition of biofilm formation at 250 uM after 24 hrs by crystal violet staining based assay relative to control; assay type: functional; conditions: K-12, 24 h; outline: as §3
MRC5 [8] = test: Cytotoxicity against human MRC5 cells up to 350 uM after 72 hrs by Alamar blue staining-based spectrophotometric analysis; assay type: cell-based; conditions: mrc5, 72 h
Outline: (§4)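 MRC-5 lung fibroblasts grown in MEM with 10% FCS, 37 °C, 5% CO₂. Seeded at 2 × 10⁴ cells/well to confluence, then treated 24 h later for 72 h. Medium replaced with 10% Alamar blue for 6 h and absorbance read. Viability expressed as % of untreated cells and IC50 derived. Triplicate, three independent experiments.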

MRC5 [9] = test: Cytotoxicity against human MRC5 cells after 72 hrs by Alamar blue staining-based spectrophotometric analysis; assay type: cell-based; conditions: for IC50: Homo sapiens, MRC5, 72 h; for Activity: human, mrc5, 72 h; outline: as §4
Lipid bilayer [10] = test: Binding affinity to negatively charged tethered bilayer lipid membranes assessed as increase in membrane conduction response at 0.1 to 100 uM by electrochemical impedance spectroscopic analysis; outline: as §2
Lipid bilayer [11] = test: Binding affinity to zwitterionic tethered bilayer lipid membranes assessed as increase in membrane conduction response by electrochemical impedance spectroscopic analysis; outline: as §2
Lipid bilayer [12] = test: Binding affinity to negatively charged tethered bilayer lipid membranes assessed as increase in membrane capacitance changes at 0.1 to 100 uM by electrochemical impedance spectroscopic analysis; outline: as §2
Lipid bilayer [13] = test: Binding affinity to zwitterionic tethered bilayer lipid membranes assessed as increase in membrane capacitance changes at 0.1 to 100 uM by electrochemical impedance spectroscopic analysis; outline: as §2
Staphylococcus aureus [14] = test: Induction of cytoplasmic membrane disruption in Staphylococcus aureus SA38 at 31.2 uM measured within 3 mins by diSC3-5 dye-based luminescence spectrophotometric analysis; assay type: functional, organism-based
Staphylococcus aureus [15] = test: Induction of cytoplasmic membrane disruption in Staphylococcus aureus SA38 at 7.8 to 62.5 uM measured within 3 mins by diSC3-5 dye-based luminescence spectrophotometric analysis; assay type: functional, organism-based
Escherichia coli [16] = test: Induction of cytoplasmic membrane disruption in Escherichia coli K-12 at 3.9 to 31.2 uM by diSC3-5 dye-based luminescence spectrophotometric analysis; assay type: functional, organism-based

| Compound | MIC (Escherichia coli [1]) | MIC (Staphylococcus aureus [2]) | MIC (Pseudomonas aeruginosa) | Activity (Lipid bilayer [3]) | Activity (Lipid bilayer [4]) | inhibition (INH) (Staphylococcus aureus [5]) | inhibition at 250 µM (Staphylococcus aureus [6]) | inhibition at 250 µM (Escherichia coli [7]) | Activity (MRC5 [8]) | IC50 (MRC5 [9]) | Activity (MRC5 [9]) | Activity (Lipid bilayer [10]) | Activity (Lipid bilayer [11]) | Activity (Lipid bilayer [12]) | Activity (Lipid bilayer [13]) | Activity (Staphylococcus aureus [14]) | Activity (Staphylococcus aureus [15]) | Activity (Escherichia coli [16]) |
| --- | --- | --- | --- | --- | --- | --- | --- | --- | --- | --- | --- | --- | --- | --- | --- | --- | --- | --- |
| N=C(N)NCCNC(=O)[C@H](Cc1c[nH]c2ccccc12)NC(=O)[C@@H](N)Cc1ccccc1 | > 125 µM | > 250 µM |  |  |  |  |  |  |  |  |  |  |  |  |  |  |  |  |
| N=C(N)NCCNC(=O)c1cccc(-c2cccc(N)c2)c1 | > 125 µM | 62.5 µM (≈ 18.6 µg/mL) | > 250 µM | inactive | inactive |  |  |  |  |  |  |  |  |  |  |  |  |  |
| CC[C@H](C)[C@H](NC(=O)[C@H](CCCCN)NC(=O)[C@H](CCC(=O)O)NC(=O)[C@H](CCCCN)NC(=O)[C@H](CO)NC(=O)[C@H](CCCCN)NC(=O)[C@H](CCCNC(=N)N)NC(=O)[C@H](Cc1ccccc1)NC(=O)[C@H](Cc1ccccc1)NC(=O)[C@H](CC(=O)O)NC(=O)CNC(=O)[C@H](CC(C)C)NC(=O)[C@@H](N)CC(C)C)C(=O)NCC(=O)N[C@@H](CCCCN)C(=O)N[C@@H](CCC(=O)O)C(=O)N[C@@H](Cc1ccccc1)C(=O)N[C@@H](CCCCN)C(=O)N[C@@H](CCCNC(=N)N)C(=O)N[C@H](C(=O)N[C@H](C(=O)N[C@@H](CCC(N)=O)C(=O)N[C@@H](CCCNC(=N)N)C(=O)N[C@H](C(=O)N[C@@H](CCCCN)C(=O)N[C@@H](CC(=O)O)C(=O)N[C@@H](Cc1ccccc1)C(=O)N[C@@H](CC(C)C)C(=O)N[C@@H](CCCNC(=N)N)C(=O)N[C@@H](CC(N)=O)C(=O)N[C@@H](CC(C)C)C(=O)N[C@H](C(=O)N1CCC[C@H]1C(=O)N[C@@H](CCCNC(=N)N)C(=O)N[C@H](C(=O)N[C@@H](CCC(=O)O)C(=O)N[C@@H](CO)C(=O)O)[C@@H](C)O)C(C)C)[C@@H](C)CC)C(C)C)[C@@H](C)CC [CATHELICIDIN] |  |  |  |  |  | 40% |  |  |  |  |  |  |  |  |  |  |  |  |
| N=C(N)NCCNC(=O)c1cccc(-c2cccc(NC(=O)[C@@H](N)Cc3c[nH]c4ccccc34)c2)c1 | > 125 µM | 62.5 µM (≈ 30.2 µg/mL) | > 250 µM |  |  |  | 41% | 39% | Non-Toxic | > 300 µM | Dose-dependent effect |  |  |  |  |  |  |  |
| COC(=O)[C@H](CCCCN)NC(=O)c1cccc(-c2cccc(NC(=O)[C@H](Cc3c[nH]c4ccccc34)NC(=O)[C@@H](N)Cc3ccccc3)c2)c1 | 125 µM (≈ 86.1 µg/mL) | 31.2 µM (≈ 21.5 µg/mL) | 250 µM (≈ 172 µg/mL) | Active | Active |  |  |  | Non-Toxic | > 300 µM | Dose-dependent effect | inactive | Dose-dependent effect | Dose-dependent effect | Dose-dependent effect |  |  |  |
| COC(=O)[C@H](CCCNC(=N)N)NC(=O)c1cccc(-c2cccc(NC(=O)[C@H](Cc3c[nH]c4ccccc34)NC(=O)[C@@H](N)Cc3ccccc3)c2)c1 | 125 µM (≈ 89.6 µg/mL) | 31.2 µM (≈ 22.4 µg/mL) | 250 µM (≈ 179 µg/mL) | Active | Active |  |  |  | Non-Toxic | > 300 µM | Dose-dependent effect | inactive | Dose-dependent effect | Dose-dependent effect | inactive |  |  |  |
| NCCNC(=O)c1cccc(-c2cccc(NC(=O)[C@H](Cc3c[nH]c4ccccc34)NC(=O)[C@@H](N)Cc3ccccc3)c2)c1 | > 125 µM | 62.5 µM (≈ 36.8 µg/mL) | 250 µM (≈ 147 µg/mL) |  |  |  |  |  |  |  |  |  |  |  |  |  |  |  |
| NCCNC(=O)c1cccc(-c2cccc(NC(=O)[C@@H](N)Cc3c[nH]c4ccccc34)c2)c1 | > 125 µM | 125 µM (≈ 55.2 µg/mL) | > 250 µM |  |  |  |  |  |  |  |  |  |  |  |  |  |  |  |
| N=C(N)NCCNC(=O)[C@H](CCCCN)NC(=O)c1cccc(-c2cccc(NC(=O)[C@H](Cc3c[nH]c4ccccc34)NC(=O)[C@@H](N)Cc3ccccc3)c2)c1 | 15.6 µM (≈ 11.8 µg/mL) | 31.2 µM (≈ 23.7 µg/mL) |  |  |  |  |  |  | Non-Toxic | > 300 µM | Dose-dependent effect |  |  |  |  | Active |  |  |
| N=C(N)NCCC[C@H](NC(=O)c1cccc(-c2cccc(NC(=O)[C@H](Cc3c[nH]c4ccccc34)NC(=O)[C@@H](N)Cc3ccccc3)c2)c1)C(=O)NCCNC(=N)N | 7.8 µM (≈ 6.14 µg/mL) | 15.6 µM (≈ 12.3 µg/mL) |  |  |  |  |  |  | Non-Toxic | > 300 µM | Dose-dependent effect |  |  |  |  |  | Active | Active |
| N=C(N)NCCNC(=O)c1cccc(-c2cccc(NC(=O)[C@H](Cc3c[nH]c4ccccc34)NC(=O)[C@@H](N)Cc3ccccc3)c2)c1 | 31.2 µM (≈ 19.7 µg/mL) | 15.6 µM (≈ 9.84 µg/mL) | 250 µM (≈ 158 µg/mL) | Active | Active |  |  |  | Non-Toxic | > 300 µM | Dose-dependent effect | inactive | Dose-dependent effect | Dose-dependent effect | Dose-dependent effect |  |  |  |
| NCCCC[C@H](NC(=O)c1cccc(-c2cccc(NC(=O)[C@H](Cc3c[nH]c4ccccc34)NC(=O)[C@@H](N)Cc3ccccc3)c2)c1)C(=O)NCCN | 31.2 µM (≈ 22.4 µg/mL) | 31.2 µM (≈ 22.4 µg/mL) | 250 µM (≈ 179 µg/mL) | Active | Active |  | 30% | 8% | Non-Toxic | > 300 µM | Dose-dependent effect | inactive | Dose-dependent effect | Dose-dependent effect | Dose-dependent effect | Active |  |  |
| COC(=O)[C@H](CCCNC(=N)N)NC(=O)c1cccc(-c2cccc(NC(=O)[C@@H](N)Cc3c[nH]c4ccccc34)c2)c1 | > 125 µM | 62.5 µM (≈ 35.6 µg/mL) | > 250 µM |  |  |  |  |  | Non-Toxic | > 300 µM | Dose-dependent effect |  |  |  |  |  |  |  |
| COC(=O)[C@H](CCCCN)NC(=O)c1cccc(-c2cccc(NC(=O)[C@@H](N)Cc3c[nH]c4ccccc34)c2)c1 | > 125 µM | 31.2 µM (≈ 16.9 µg/mL) | > 250 µM |  |  |  |  |  |  |  |  |  |  |  |  |  |  |  |
| NCCCC[C@H](NC(=O)c1cccc(-c2cccc(NC(=O)[C@@H](N)Cc3c[nH]c4ccccc34)c2)c1)C(=O)NCCN | > 125 µM | 31.2 µM (≈ 17.8 µg/mL) | > 250 µM |  |  |  |  |  |  |  |  |  |  |  |  |  |  |  |

Reference: ChEMBL document CHEMBL4138177, “Design and synthesis of short amphiphilic cationic peptidomimetics based on biphenyl backbone as antibacterial agents” (Eur J Med Chem, 2018)
